# Measurements published in ChEMBL document CHEMBL4304770, “Discovery of Irreversible Inhibitors Targeting Histone Methyltransferase, SMYD3” (ACS Med Chem Lett, 2019).
# Active and inactive are the calls of the source. No cut-off for these calls is given here.
# What was measured:
# [1] = Apparent intrinsic clearance in mouse liver microsomes measured upto 60 mins by LC-MS/MS analysis; format: ADME, Microsome; settings: 1 h
# [2] = Apparent intrinsic clearance in human liver microsomes measured upto 60 mins by LC-MS/MS analysis; format: ADME, Microsome; settings: 1 h
# [3] = target: T1, Histone-lysine N-methyltransferase SMYD3 (Homo sapiens, UniProt Q9H7B4); test: Inhibition of SMYD3 (unknown origin) using MAP3K2 peptide as substrate pretreated for 30 mins followed by substrate addition and measured after 30 mins by MTase Glo reagent based luminescence assay
# T1 sequence (Q9H7B4 whole entry): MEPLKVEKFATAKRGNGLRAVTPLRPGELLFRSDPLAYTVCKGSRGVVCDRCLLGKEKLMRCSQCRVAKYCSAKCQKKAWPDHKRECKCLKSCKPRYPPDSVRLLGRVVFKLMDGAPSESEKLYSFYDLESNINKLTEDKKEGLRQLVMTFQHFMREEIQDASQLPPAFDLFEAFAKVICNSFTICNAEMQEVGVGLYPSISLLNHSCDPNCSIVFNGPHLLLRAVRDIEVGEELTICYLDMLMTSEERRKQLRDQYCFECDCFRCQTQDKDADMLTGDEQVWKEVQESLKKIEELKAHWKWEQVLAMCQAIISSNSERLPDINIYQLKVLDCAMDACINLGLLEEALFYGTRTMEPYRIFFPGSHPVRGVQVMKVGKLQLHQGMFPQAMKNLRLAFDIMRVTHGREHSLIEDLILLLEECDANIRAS
# In short: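 SMYD3 IC50 values taken as mean of duplicate experiments.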
# [4] = target: T2, Histone-lysine N-methyltransferase SMYD3 (Homo sapiens) (UniProt Q9H7B4); test: Inhibition of SMYD3 in human HepG2 cells assessed as inhibition of cell proliferation incubated for 3 days by CellTiter-Glo luminescent assay; format: cell-based
# T2 sequence (whole entry): T1 sequence (Q9H7B4 whole entry)
# [5] = Metabolic stability in mouse liver microsomes assessed as half life preincubated for 5 mins followed by NADPH addition measured upto 60 mins by LC-MS/MS analysis; format: ADME, Microsome
# [6] = Metabolic stability in human liver microsomes assessed as half life preincubated for 5 mins followed by NADPH addition measured upto 60 mins by LC-MS/MS analysis; format: ADME, Microsome
# [7] = target: T2, Histone-lysine N-methyltransferase SMYD3 (Homo sapiens); test: Irreversible inhibition of SMYD3 (unknown origin) using MAP3K2 peptide as substrate assessed as kinact/Ki ratio pretreated for 5 mins followed by substrate addition and measured after 60 mins by MTase Glo reagent based luminescence assay
# [8] = target: T1, Histone-lysine N-methyltransferase SMYD3; test: Irreversible inhibition of SMYD3 (unknown origin) using MAP3K2 peptide as substrate pretreated for 5 mins followed by substrate addition and measured after 60 mins by MTase Glo reagent based luminescence assay
# [9] = target: T2, Histone-lysine N-methyltransferase SMYD3 (Homo sapiens); test: Irreversible inhibition of SMYD3 (unknown origin) using MAP3K2 peptide as substrate assessed as Kinact pretreated for 5 mins followed by substrate addition and measured after 60 mins by MTase Glo reagent based luminescence assay
# [10] = target: T2, Histone-lysine N-methyltransferase SMYD3 (Homo sapiens); test: Inhibition of SMYD3 in human HepG2 cells assessed as decrease in MAP3K2 methylation at 20 uM incubated for 24 hrs by cIEF based immunoassay relative to control; format: cell-based
# In short: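 HepG2 cells exposed to 20 μM for 24 h, DMSO control. MAP3K2-me2/me3 quantified by capillary isoelectric focusing in a nanofluidic proteomic immunoassay. Levels expressed relative to DMSO-treated cells.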
# [11] = target: T2, Histone-lysine N-methyltransferase SMYD3 (Homo sapiens); test: Inhibition of SMYD3 in human HepG2 cells assessed as inhibition of anchorage-independent colony formation in 3D culture cells incubated for 1 to 2 weeks by thiazolyl blue tetrazolium bromide based; format: cell-based
# HepG2 = test: Downregulation of SMYD3 in human HepG2 cells at 5 to 20 uM incubated for 24 hrs by Western blot analysis; format: functional
# In short: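 SMYD3 protein in HepG2 cells probed by Western blot after exposure at 5 and 20 μM, with DMSO control for comparison.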
# [12] = GSH reactivity in pH 7.4 phosphate buffer assessed as pseudo first -order rate constant at 0.25 mM in presence of glutathione by HPLC-MS analysis; format: physicochemical; settings: pH 7.4, 250 µM
# [13] = Apparent permeability across apical to basolateral side in human Caco2 cells by LC-MS/MS analysis; format: ADME, cell-based; settings: Caco-2
# [14] = Apparent permeability across basolateral to apical side in human Caco2 cells by LC-MS/MS analysis; format: ADME, cell-based; settings: Caco-2
Compound,CLH(app) [1] [uL/min/mL],CLH(app) [2] [uL/min/mL],IC50 [3] [µM],half-life [5] [min],half-life [6] [min],also measured
CCOC(=O)N1CCN(C(=O)c2ccc3c(Cl)c4c(nc3c2)CCCC4)CC1,245,107,4.78,4,9,GI50 [4]: > 100 µM
CCOC(=O)N1CCN(C(=O)c2ccc3cc4c(nc3c2)CCCC4)CC1,–,–,> 750,–,–,–
CCOC(=O)N1CCN(C(=O)c2ccc3c(Cl)c4c(nc3c2)CCC4)CC1,–,–,30.5,–,–,–
NCCOC(=O)N1CCN(C(=O)c2ccc3c(Cl)c4c(nc3c2)CCCC4)CC1,–,–,132,–,–,–
CCCOC(=O)N1CCN(C(=O)c2ccc3c(Cl)c4c(nc3c2)CC(CN)CC4)[C@@H](C)C1 (stereo partly drawn),–,–,0.067,–,–,K [12]: 0.5 ×10⁻³ /min
CCOC(=O)N1CCN(C(=O)c2ccc3c(Cl)c4c(nc3c2)CCCCC4)CC1,–,–,20.4,–,–,–
CCCOC(=O)N1CCN(C(=O)c2ccc3c(Cl)c4c(nc3c2)CCCC4)C(C)C1 (racemic),–,–,–,–,–,K [12]: 0.8 ×10⁻³ /min
CCCOC(=O)N1CCN(C(=O)c2ccc3c(Cl)c4c(nc3c2)CCCC4)[C@@H](C)C1,–,–,0.14,–,–,–
CCCOC(=O)N1CCN(C(=O)c2ccc3c(Cl)c4c(nc3c2)CCCC4)[C@H](C)C1,–,–,0.25,–,–,–
CCCCOC(=O)N1CCN(C(=O)c2ccc3c(Cl)c4c(nc3c2)CCCC4)CC1,–,–,0.36,–,–,–
CCOC(=O)N1CCN(C(=O)c2ccc3c(C)c4c(nc3c2)CCCC4)CC1,–,–,> 750,–,–,–
C=CC(=O)Nc1cccc(OC)c1,–,–,–,–,–,K [12]: 3.4 ×10⁻³ /min
NCCCC(=O)N1CCN(C(=O)c2ccc3c(Cl)c4c(nc3c2)CCCC4)CC1,–,–,> 750,–,–,–
COC(=O)N1CCN(C(=O)c2ccc3c(Cl)c4c(nc3c2)CCCC4)CC1,–,–,123,–,–,–
CCCOC(=O)N1CCN(C(=O)c2ccc3c(Cl)c4c(nc3c2)CC(CN)CC4)CC1 (stereo not drawn),–,–,–,–,–,Papp A→B [13]: 4.43 ×10⁻⁶ cm/s; Papp B→A [14]: 16.2 ×10⁻⁶ cm/s

# Now from value to compound, other results behind:
CLH(app) [1] [uL/min/mL],CLH(app) [2] [uL/min/mL],IC50 [3] [µM],half-life [5] [min],half-life [6] [min],Compound,also measured
–,–,0.37,–,–,CCCOC(=O)N1CCN(C(=O)c2ccc3c(Cl)c4c(nc3c2)CCCC4)CC1,–
70,28,0.3,13,33,CCCOC(=O)N1CCN(C(=O)c2ccc3c(Cl)cc(-c4ccccc4)nc3c2)CC1,Ratio [7]: 833 M⁻¹ s⁻¹; Ki [8]: 3.9 µM; Kinact [9]: 0.193 min⁻¹; GI50 [4]: > 100 µM
58,43,0.17,16,21,CCCOC(=O)N1CCN(C(=O)c2ccc3c(Cl)cc(-c4ccccc4)nc3c2)C[C@H]1C,inhibition [10]: 55%; GI50 [11]: 0.79 µM; GI50 [4]: 24.4 µM
13,20,0.0117,52,35,CCCOC(=O)N1CCN(C(=O)c2ccc3c(Cl)cc(-c4ccc(C5(N)CC5)cc4)nc3c2)C[C@H]1C,inhibition [10]: 66%; Ratio [7]: 2110 M⁻¹ s⁻¹; Ki [8]: 0.44 µM; GI50 [11]: 1.04 µM; Kinact [9]: 0.055 min⁻¹; inhibition (INH) (HepG2): 50%; GI50 [4]: 17.7 µM
750,23,–,1,40,CCCOC(=O)N1CCN(C(=O)c2ccc3c(Cl)ccnc3c2)CC1,–
22,26,0.37,41,36,CCCOC(=O)N1CCN(C(=O)c2ccc3c(Cl)cc(-c4ccc(C)cc4)nc3c2)CC1,–
20,53,–,46,17,CCCOC(=O)N1CCN(C(=O)c2ccc3c(Cl)cc(-c4ccc(C(=O)NC)cc4)nc3c2)CC1,Ratio [7]: 692 M⁻¹ s⁻¹; Ki [8]: 3.06 µM; Kinact [9]: 0.127 min⁻¹; GI50 [4]: > 100 µM
–,–,> 250,–,–,CCCOC(=O)N1CCN(C(=O)c2ccc3ccc(-c4ccccc4)nc3c2)C[C@H]1C,inhibition [10]: inactive; GI50 [11]: > 10 µM; GI50 [4]: 60.8 µM
43,32,–,22,28,CCCOC(=O)N1CCN(C(=O)c2ccc3c(Cl)cc(-c4ccc(OC)cc4)nc3c2)CC1,GI50 [4]: > 100 µM
